From ChEMBL document CHEMBL2034817, “Synthesis and evaluation of 4- and 5-pyridazin-3-one phenoxypropylamine analogues as histamine-3 receptor antagonists” (Bioorg Med Chem, 2012)
Active and inactive are the calls of the source. No cut-off for these calls is given here.

What was measured:
Histamine H3 receptor [1] = biological target: Histamine H3 receptor (Rattus norvegicus, UniProt Q9QYN8); assay: Displacement of [3H]-Nalpha-methylhistamine from rat histamine H3 receptor expressed in CHO-A3 cells after 4 hrs by scintillation proximity assay; assay type: cell-based
Sequence of Histamine H3 receptor (Rattus norvegicus, UniProt Q9QYN8) (Q9QYN8 whole entry): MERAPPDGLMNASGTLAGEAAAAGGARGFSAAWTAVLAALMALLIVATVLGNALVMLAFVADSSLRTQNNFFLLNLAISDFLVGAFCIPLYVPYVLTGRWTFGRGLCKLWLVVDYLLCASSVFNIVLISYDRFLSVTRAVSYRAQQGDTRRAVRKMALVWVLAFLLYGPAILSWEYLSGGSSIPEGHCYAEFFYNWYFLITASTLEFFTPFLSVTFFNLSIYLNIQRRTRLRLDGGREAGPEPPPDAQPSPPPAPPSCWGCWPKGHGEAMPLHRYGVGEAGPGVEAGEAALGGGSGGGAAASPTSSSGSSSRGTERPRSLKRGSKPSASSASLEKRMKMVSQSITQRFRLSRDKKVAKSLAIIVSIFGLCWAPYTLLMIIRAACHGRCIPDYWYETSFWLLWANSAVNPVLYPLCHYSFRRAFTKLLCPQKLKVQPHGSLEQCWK
In short: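 Rat H3 receptor in pIRES-neo3 stably transfected into CHO-A3 cells, clonally selected; washed membranes in Tris–HCl pH 7.4, 5 mM MgCl2, 0.1% BSA, 10 µg protein/well; ~1 nM final [3H]-N-alpha-methylhistamine, compounds 0.01 nM–30 µM, SPA beads, 4 h room temperature, dark; nonspecific with 10 µM clobenpropit; scintillation counting.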

[2] = Plasma protein binding in mouse at 5 uM after 1 hr by LC-MS/MS analysis; assay type: ADME, cell-free; conditions: read-out: PPB (converted)
[3] = AUC (0 to t) in Sprague-Dawley rat at 5 mg/kg, po; assay type: ADME, organism-based; design: dose 5 mg/kg, route oral; conditions: plasma
In short: (§1)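 Adult male Sprague–Dawley rats (275–350 g). iv dosing via lateral tail vein (3% DMSO/30% Solutol/67% PBS or 100% saline); oral gavage after overnight fast (Tween 80/propylene carbonate/propylene glycol, saline, or 2% HCl–water). Seven serial tail-vein blood samples over 6 or 24 h; plasma protein-precipitated with acetonitrile, LC–MS/MS; noncompartmental parameters.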

[4] = Plasma protein binding in rat at 5 uM after 1 hr by LC-MS/MS analysis; assay type: ADME, cell-free; conditions: read-out: PPB (converted)
[5] = Ratio of drug level in brain to plasma in Sprague-Dawley rat at 5 mg/kg, po at 6 hrs; assay type: ADME, organism-based; design: dose 5 mg/kg, route oral; conditions: read-out: BPR
In short: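 Brain-to-plasma ratio from the 6 h time point after 5 mg/kg po dosing in Sprague–Dawley rats; plasma drug measured by LC–MS/MS after acetonitrile protein precipitation.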

Rattus norvegicus [6] = assay: Wake promoting activity in rat assessed as cumulative wake time at 10 mg/kg, ip after 4 hrs (reference value: 76+/-6 mins); assay type: functional; conditions: route intraperitoneal
[7] = Clearance in Sprague-Dawley rat at 1 mg/kg, iv; assay type: ADME, organism-based; design: dose 1 mg/kg, route intravenous; conditions: in vivo; in short: as §1
[8] = Fraction unbound in rat brain homogenate; assay type: ADME, tissue-based
Rattus norvegicus [9] = assay: Antidipsogenic activity in ip dosed Harlan Long Evans rat assessed as inhibition of RAMH-induced water drinking; assay type: functional
In short: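 Water drinking for 30 min beginning 20 min after RAMH (10 mg/kg ip); test compound in saline given beforehand. Per-rat percent inhibition normalized to RAMH group mean drinking; group means compared by one-way ANOVA with Dunnett's test versus RAMH group.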

Rattus norvegicus [10] = assay: Wake promoting activity in ip dosed rat assessed as increased wake activity after 4 hrs; assay type: functional, organism-based
Rattus norvegicus [11] = assay: Toxicity in rat assessed as rat assessed as adverse EEG activity up to 30 mg/kg, ip; assay type: organism-based; design: dose 30 mg/kg, route intraperitoneal; conditions: in vivo
In short: (§2)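 Rats implanted for chronic EEG/EMG recording, dosed ip up to 30 mg/kg; EEG monitored for adverse activity, and sleep after the wake period scored for rebound up to 22 h post-dose.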

[12] = Cmax in Sprague-Dawley rat at 5 mg/kg, po; assay type: ADME, organism-based; design: dose 5 mg/kg, route oral; conditions: in vivo; in short: as §1
Histamine H3 receptor [13] = biological target: Histamine H3 receptor (Homo sapiens, UniProt Q9Y5N1); assay: Displacement of [3H]-Nalpha-methylhistamine from human histamine H3 receptor expressed in CHO cells after 4 hrs by scintillation proximity assay; assay type: cell-based
Sequence of Histamine H3 receptor (Homo sapiens, UniProt Q9Y5N1) (Q9Y5N1 whole entry): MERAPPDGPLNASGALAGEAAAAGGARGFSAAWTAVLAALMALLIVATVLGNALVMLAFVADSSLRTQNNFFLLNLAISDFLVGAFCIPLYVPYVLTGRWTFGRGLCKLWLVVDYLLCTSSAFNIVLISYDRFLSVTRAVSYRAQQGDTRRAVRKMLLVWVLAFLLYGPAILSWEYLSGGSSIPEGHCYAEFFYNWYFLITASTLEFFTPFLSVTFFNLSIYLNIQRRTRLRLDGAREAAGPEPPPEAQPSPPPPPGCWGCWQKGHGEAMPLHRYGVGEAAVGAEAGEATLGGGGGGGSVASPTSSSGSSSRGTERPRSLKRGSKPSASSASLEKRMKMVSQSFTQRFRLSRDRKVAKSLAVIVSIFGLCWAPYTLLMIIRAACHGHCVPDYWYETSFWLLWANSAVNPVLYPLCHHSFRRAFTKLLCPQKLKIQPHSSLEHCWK
In short: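 Membranes from CHO cells stably expressing human H3 receptor, in 50 mM Tris–HCl pH 7.4, 5 mM MgCl2, 0.1% BSA, 10 µg protein/well; ~1 nM final [3H]-N-alpha-methylhistamine; compounds 0.01 nM–30 µM; SPA beads; 4 h room temperature, dark; nonspecific binding with 10 µM clobenpropit; scintillation counting. Assay-to-assay variation typically within 2.5-fold.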

Rattus norvegicus [14] = assay: Toxicity in rat assessed as rat assessed as sleep rebound up to 30 mg/kg, ip up to 22 hrs; assay type: organism-based; design: dose 30 mg/kg, route intraperitoneal; conditions: in vivo; in short: as §2
Salmonella typhimurium = assay: Genotoxicity against Salmonella typhimurium by AMES test; assay type: toxicity, organism-based; conditions: salmonella enterica subsp. enterica serovar typhimurium
[15] = Solubility of the compound in water; assay type: physicochemical; conditions: buffer
[16] = Plasma protein binding in human at 5 uM after 1 hr by LC-MS/MS analysis; assay type: ADME, cell-free; conditions: read-out: PPB (converted)
[17] = Oral bioavailability in Sprague-Dawley rat at 5 mg/kg; assay type: ADME, organism-based; conditions: in vivo; in short: as §1
[18] = biological target: Histamine H3 receptor (Rattus norvegicus) (UniProt Q9QYN8); assay: Inverse agonist activity at histamine H3 receptor on rat cortex membrane by [35S]GTPgammaS binding assay; assay type: functional
Sequence of Histamine H3 receptor (Rattus norvegicus) (Q9QYN8 whole entry): as the sequence (Q9QYN8 whole entry) above

Rattus norvegicus [19] = assay: Wake promoting activity in rat assessed as cumulative wake time at 30 mg/kg, ip after 4 hrs (reference value: 76+/-6 mins); assay type: functional; conditions: route intraperitoneal
[20] = biological target: Histamine H3 receptor (Rattus norvegicus) (UniProt Q9QYN8); assay: Antagonist activity at histamine H3 receptor on rat cortex membrane by [35S]GTPgammaS binding assay; assay type: functional, tissue-based
[21] = Plasma protein binding in dog at 5 uM after 1 hr by LC-MS/MS analysis; assay type: ADME, cell-free, Canis lupus familiaris; conditions: read-out: PPB (converted)
[22] = biological target: Voltage-gated inwardly rectifying potassium channel KCNH2 (Homo sapiens, UniProt Q12809); assay: Inhibition of human ERG by patch clamp assay
In short: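 hERG inhibition measured in a patch clamp assay.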

Caco-2 = assay: Permeability across human Caco2 cells; assay type: ADME, cell-based
[23] = Volume of distribution in Sprague-Dawley rat at 1 mg/kg, iv; assay type: ADME, organism-based; design: dose 1 mg/kg, route intravenous; conditions: in vivo; in short: as §1
Histamine H2 receptor = Histamine H2 receptor (Homo sapiens, UniProt P25021); assay: Binding affinity to human histamine H2 receptor
Sequence of Histamine H2 receptor (P25021 whole entry): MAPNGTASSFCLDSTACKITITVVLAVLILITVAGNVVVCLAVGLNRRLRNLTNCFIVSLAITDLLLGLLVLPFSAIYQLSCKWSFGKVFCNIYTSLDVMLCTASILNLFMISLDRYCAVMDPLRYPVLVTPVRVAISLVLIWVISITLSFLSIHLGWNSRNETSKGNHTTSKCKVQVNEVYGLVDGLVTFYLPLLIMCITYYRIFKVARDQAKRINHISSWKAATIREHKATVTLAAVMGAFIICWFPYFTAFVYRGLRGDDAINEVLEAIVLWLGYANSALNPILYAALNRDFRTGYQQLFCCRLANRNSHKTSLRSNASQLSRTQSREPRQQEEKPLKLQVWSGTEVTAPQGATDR

Cytochrome P450 2C9 = Cytochrome P450 2C9 (Homo sapiens, UniProt P11712); assay: Inhibition of CYP2C9; assay type: ADME
Sequence of Cytochrome P450 2C9 (P11712 whole entry): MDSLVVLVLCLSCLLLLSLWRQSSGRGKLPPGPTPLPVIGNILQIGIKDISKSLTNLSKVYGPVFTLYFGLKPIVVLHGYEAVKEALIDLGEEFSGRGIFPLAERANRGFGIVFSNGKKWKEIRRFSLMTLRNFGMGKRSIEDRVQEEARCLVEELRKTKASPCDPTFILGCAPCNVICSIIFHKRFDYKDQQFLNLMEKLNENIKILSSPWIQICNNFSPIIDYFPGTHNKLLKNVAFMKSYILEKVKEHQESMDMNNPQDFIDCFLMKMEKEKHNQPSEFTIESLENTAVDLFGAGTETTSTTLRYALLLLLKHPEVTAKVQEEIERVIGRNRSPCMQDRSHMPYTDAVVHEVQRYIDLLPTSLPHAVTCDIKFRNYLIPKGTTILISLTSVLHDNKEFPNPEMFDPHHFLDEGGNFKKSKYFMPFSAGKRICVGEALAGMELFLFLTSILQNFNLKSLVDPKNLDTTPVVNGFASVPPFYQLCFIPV

Histamine H4 receptor = Histamine H4 receptor (Homo sapiens, UniProt Q9H3N8); assay: Binding affinity to human histamine H4 receptor
Sequence of Histamine H4 receptor (Q9H3N8 whole entry): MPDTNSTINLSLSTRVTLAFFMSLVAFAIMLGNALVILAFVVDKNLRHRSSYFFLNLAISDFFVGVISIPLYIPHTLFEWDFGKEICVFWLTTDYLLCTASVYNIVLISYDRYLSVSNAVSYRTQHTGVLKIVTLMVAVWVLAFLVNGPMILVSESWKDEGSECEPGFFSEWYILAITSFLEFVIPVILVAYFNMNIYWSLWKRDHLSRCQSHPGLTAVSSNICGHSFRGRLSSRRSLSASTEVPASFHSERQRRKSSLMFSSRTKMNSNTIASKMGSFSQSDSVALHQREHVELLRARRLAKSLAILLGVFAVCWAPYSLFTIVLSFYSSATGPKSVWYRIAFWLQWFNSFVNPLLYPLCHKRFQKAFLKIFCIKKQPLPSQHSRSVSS

Cytochrome P450 3A4 = Cytochrome P450 3A4 (Homo sapiens, UniProt P08684); assay: Inhibition of CYP3A4; assay type: ADME
Sequence of Cytochrome P450 3A4 (P08684 whole entry): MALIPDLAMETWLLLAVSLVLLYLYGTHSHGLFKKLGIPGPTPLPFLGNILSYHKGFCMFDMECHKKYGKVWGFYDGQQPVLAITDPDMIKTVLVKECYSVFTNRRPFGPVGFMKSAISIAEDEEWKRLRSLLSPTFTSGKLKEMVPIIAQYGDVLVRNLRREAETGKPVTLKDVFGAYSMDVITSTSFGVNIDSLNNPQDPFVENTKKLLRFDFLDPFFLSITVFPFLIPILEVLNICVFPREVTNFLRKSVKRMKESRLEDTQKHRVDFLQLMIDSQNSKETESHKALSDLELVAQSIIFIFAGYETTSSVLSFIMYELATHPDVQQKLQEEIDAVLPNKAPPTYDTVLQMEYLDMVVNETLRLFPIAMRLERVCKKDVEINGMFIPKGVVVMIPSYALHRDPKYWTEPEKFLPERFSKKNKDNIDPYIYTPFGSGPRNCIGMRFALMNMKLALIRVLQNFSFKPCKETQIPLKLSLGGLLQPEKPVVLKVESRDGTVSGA

[24] = Half life in mouse liver microsomes; assay type: ADME, Microsome
Cytochrome P450 2C19 = Cytochrome P450 2C19 (Homo sapiens, UniProt P33261); assay: Inhibition of CYP2C19; assay type: ADME
Sequence of Cytochrome P450 2C19 (P33261 whole entry): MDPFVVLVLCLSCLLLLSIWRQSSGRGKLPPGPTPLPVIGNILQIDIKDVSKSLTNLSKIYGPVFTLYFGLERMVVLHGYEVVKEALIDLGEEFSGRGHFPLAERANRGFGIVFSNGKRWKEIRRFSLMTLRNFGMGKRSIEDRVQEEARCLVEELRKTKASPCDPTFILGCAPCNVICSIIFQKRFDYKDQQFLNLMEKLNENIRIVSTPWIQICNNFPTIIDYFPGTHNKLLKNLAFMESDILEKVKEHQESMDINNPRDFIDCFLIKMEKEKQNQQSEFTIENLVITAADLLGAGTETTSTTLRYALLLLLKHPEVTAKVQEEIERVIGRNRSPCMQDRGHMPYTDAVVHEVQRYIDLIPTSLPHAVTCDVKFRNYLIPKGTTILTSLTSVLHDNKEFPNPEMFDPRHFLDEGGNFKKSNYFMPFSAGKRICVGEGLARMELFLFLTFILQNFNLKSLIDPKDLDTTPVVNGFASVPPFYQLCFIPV

[25] = Half life in rat liver microsomes; assay type: ADME, Microsome
[26] = Half life in human liver microsomes; assay type: ADME, Microsome
Histamine H1 receptor = Histamine H1 receptor (Homo sapiens, UniProt P35367); assay: Binding affinity to human histamine H1 receptor
Sequence of Histamine H1 receptor (P35367 whole entry): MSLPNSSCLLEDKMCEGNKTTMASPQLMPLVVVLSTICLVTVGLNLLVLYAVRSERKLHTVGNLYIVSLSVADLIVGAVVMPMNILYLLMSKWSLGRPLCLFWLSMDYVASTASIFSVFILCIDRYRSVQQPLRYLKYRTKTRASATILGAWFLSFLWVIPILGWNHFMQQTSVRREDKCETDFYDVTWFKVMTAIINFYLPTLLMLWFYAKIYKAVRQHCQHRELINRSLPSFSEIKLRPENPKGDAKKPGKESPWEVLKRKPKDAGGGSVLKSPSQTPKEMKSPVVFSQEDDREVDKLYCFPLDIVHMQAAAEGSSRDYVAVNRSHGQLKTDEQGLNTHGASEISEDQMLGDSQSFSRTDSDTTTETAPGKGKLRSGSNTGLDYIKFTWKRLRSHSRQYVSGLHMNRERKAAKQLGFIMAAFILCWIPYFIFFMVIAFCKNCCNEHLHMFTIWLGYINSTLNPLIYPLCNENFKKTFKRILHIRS

[27] = Half life in monkey liver microsomes; assay type: ADME, Macaca mulatta, Microsome; conditions: rhesus monkey
[28] = Half life in Sprague-Dawley rat at 1 mg/kg, iv; assay type: ADME, organism-based; design: dose 1 mg/kg, route intravenous; conditions: in vivo; in short: as §1
Cytochrome P450 1A2 = biological target: T1, Cytochrome P450 1A2 (Homo sapiens, UniProt P05177); assay: Inhibition of CYP1A2; assay type: ADME
T1 sequence (P05177 whole entry): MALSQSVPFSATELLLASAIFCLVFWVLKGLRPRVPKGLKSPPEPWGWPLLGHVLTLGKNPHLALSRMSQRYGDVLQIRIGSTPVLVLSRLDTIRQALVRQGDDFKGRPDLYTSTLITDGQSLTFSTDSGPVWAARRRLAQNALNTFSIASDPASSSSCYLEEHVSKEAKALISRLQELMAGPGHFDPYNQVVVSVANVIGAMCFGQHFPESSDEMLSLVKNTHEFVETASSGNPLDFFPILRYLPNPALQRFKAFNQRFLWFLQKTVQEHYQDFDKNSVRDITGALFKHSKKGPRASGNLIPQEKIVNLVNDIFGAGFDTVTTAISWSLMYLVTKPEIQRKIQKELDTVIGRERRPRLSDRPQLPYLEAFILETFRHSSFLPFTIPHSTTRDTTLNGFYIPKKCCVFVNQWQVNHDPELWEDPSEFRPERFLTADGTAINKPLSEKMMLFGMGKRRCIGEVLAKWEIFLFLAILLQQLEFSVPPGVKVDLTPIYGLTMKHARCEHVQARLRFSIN

Cytochrome P450 2D6 = Cytochrome P450 2D6 (Homo sapiens, UniProt P10635); assay: Inhibition of CYP2D6; assay type: ADME
Sequence of Cytochrome P450 2D6 (P10635 whole entry): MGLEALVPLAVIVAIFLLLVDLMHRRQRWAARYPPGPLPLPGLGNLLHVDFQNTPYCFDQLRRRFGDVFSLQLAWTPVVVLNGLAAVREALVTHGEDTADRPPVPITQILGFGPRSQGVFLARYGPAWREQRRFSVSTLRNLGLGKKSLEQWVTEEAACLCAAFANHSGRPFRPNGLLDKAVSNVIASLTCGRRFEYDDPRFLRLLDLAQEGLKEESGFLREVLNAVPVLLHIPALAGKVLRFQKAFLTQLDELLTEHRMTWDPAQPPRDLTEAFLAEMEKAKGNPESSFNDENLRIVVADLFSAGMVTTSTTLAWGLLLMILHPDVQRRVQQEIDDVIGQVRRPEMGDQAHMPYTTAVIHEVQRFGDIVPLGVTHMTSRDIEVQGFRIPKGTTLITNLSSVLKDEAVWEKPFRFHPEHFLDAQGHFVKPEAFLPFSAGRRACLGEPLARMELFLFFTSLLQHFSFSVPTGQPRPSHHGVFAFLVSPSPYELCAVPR

SMILES: C[C@@H](COc1ccc(-c2cn[nH]c(=O)c2)cc1)CN1CCC[C@H]1C
- Ki (Histamine H3 receptor [1]): 43 nM

SMILES: C[C@@H]1CCCN1CCCOc1ccc(-c2cn[nH]c(=O)c2)cc1
- fraction unbound at 1 h, 5 µM [2]: 0.8
- AUC(0-t) [3]: 1290 ng·h/mL
- fraction unbound at 1 h, 5 µM [4]: 0.8
- Kp at 6 h [5]: 1.8
- Time (Rattus norvegicus [6]): 191 min
- clearance [7]: 10 mL/min/kg
- fraction unbound [8]: 0.45
- ED50 (Rattus norvegicus [9]): 0.03 mg/kg
- Activity (Rattus norvegicus [10]): Dose-dependent effect
- Activity (Rattus norvegicus [11]): Non-toxic
- Cmax [12]: 401 ng/mL
- Ki (Histamine H3 receptor [13]): 3 nM
- Activity (Rattus norvegicus [14]): Non-toxic
- Activity (Salmonella typhimurium): Non-toxic
- solubility [15]: soluble
- fraction unbound at 1 h, 5 µM [16]: 0.8
- bioavailability [17]: 22%
- Activity [18]: Active
- Activity (Rattus norvegicus [19]): 95%
- Activity [20]: Active
- fraction unbound at 1 h, 5 µM [21]: 0.8
- IC50 [22]: 10000 nM
- permeability (Caco-2): permeable
- Ki (Histamine H3 receptor [1]): 9 nM

SMILES: COCn1ncc(OC)c(-c2ccc(OCCCN3CCC[C@H]3C)cc2)c1=O
- Ki (Histamine H3 receptor [13]): 10 nM
- Ki (Histamine H3 receptor [1]): 19 nM

SMILES: COCn1ncc(-c2ccc(OCCCN3CCC[C@H]3C)cc2)cc1=O
- Vd [23]: 3.2 L/kg
- AUC(0-t) [3]: 42 ng·h/mL
- Ki (Histamine H2 receptor): > 10000 nM
- clearance [7]: 93 mL/min/kg
- IC50 (Cytochrome P450 2C9): > 30000 nM
- Ki (Histamine H4 receptor): > 10000 nM
- IC50 (Cytochrome P450 3A4): > 30000 nM
- Cmax [12]: 53 ng/mL
- half-life [24]: > 40 min
- Ki (Histamine H3 receptor [13]): 4 nM
- IC50 (Cytochrome P450 2C19): > 30000 nM
- half-life [25]: > 40 min
- half-life [26]: > 40 min
- Ki (Histamine H1 receptor): > 10000 nM
- bioavailability [17]: 6%
- half-life [27]: > 40 min
- half-life [28]: 24 min
- IC50 (Cytochrome P450 1A2): > 30000 nM
- IC50 (Cytochrome P450 2D6): > 30000 nM
- Ki (Histamine H3 receptor [1]): 14 nM

SMILES: COc1cn[nH]c(=O)c1-c1ccc(OCCCN2CCC[C@H]2C)cc1
- Ki (Histamine H3 receptor [13]): 20 nM
- Ki (Histamine H3 receptor [1]): 62 nM

SMILES: C[C@@H](COc1ccc(-c2cn[nH]c(=O)c2)cc1)CN1CCCCC1
- Ki (Histamine H3 receptor [13]): 47 nM
- Ki (Histamine H3 receptor [1]): 131 nM

SMILES: C[C@H](COc1ccc(-c2cn[nH]c(=O)c2)cc1)CN1CCC[C@H]1C
- Vd [23]: 3.9 L/kg
- AUC(0-t) [3]: 762 ng·h/mL
- Ki (Histamine H2 receptor): > 10000 nM
- Kp at 6 h [5]: 6.2
- clearance [7]: 21 mL/min/kg
- IC50 (Cytochrome P450 2C9): > 30000 nM
- Ki (Histamine H4 receptor): > 10000 nM
- IC50 (Cytochrome P450 3A4): > 30000 nM
- Cmax [12]: 187 ng/mL
- half-life [24]: > 40 min
- IC50 (Cytochrome P450 2C19): > 30000 nM
- half-life [25]: > 40 min
- half-life [26]: > 40 min
- Ki (Histamine H1 receptor): > 10000 nM
- bioavailability [17]: 24%
- half-life [27]: > 40 min
- half-life [28]: 126 min
- IC50 (Cytochrome P450 1A2): > 30000 nM
- IC50 (Cytochrome P450 2D6): > 30000 nM
- Ki (Histamine H3 receptor [1]): 4 nM

SMILES: C[C@H](COc1ccc(-c2cn[nH]c(=O)c2)cc1)CN1CCCCC1
- Ki (Histamine H3 receptor [13]): 25 nM
- Ki (Histamine H3 receptor [1]): 34 nM

SMILES: COCn1ncc(-c2ccc(OCCCN3CCC[C@H]3C)cc2)c(OC)c1=O
- Ki (Histamine H3 receptor [13]): 5 nM
- Ki (Histamine H3 receptor [1]): 13 nM
